ChEMBL document CHEMBL1138735, “Identification of 1,5-naphthyridine derivatives as a novel series of potent and selective TGF-beta type I receptor inhibitors” (J Med Chem, 2004)

How the values were obtained:
TGF-beta receptor type-1 [1] = target: T1, TGF-beta receptor type-1 (Homo sapiens, UniProt P36897); assay: Stimulation of Transforming growth factor beta receptor I kinase in HepG2 cells; format: functional, cell-based
T1 sequence (P36897 whole entry): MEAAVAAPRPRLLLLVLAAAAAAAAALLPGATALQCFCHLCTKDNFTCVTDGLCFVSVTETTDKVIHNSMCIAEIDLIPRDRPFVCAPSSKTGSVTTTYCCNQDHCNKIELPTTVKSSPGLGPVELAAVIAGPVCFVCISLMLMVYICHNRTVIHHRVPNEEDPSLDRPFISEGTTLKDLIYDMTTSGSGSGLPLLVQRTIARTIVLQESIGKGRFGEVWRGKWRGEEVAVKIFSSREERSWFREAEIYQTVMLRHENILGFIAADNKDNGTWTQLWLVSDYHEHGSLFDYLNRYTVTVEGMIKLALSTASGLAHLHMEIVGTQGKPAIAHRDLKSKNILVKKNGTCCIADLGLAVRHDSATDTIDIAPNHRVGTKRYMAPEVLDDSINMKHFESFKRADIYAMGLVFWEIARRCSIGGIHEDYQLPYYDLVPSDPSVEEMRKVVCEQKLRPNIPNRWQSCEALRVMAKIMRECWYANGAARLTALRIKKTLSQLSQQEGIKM

TGF-beta receptor type-1 [2] = target: T1, TGF-beta receptor type-1; assay: Binding affinity to Activin A receptor type II-like kinase (ALK5) in fluorescence polarization binding assay; Range is (5.326-22.574)
How it was run: (§1)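 Purified recombinant GST-ALK5 (residues 198–503), final 10 nM by active-site titration, in 62.5 mM HEPES pH 7.5, 1 mM DTT, 12.5 mM MgCl2, 1.25 mM CHAPS with 1 nM rhodamine green-labelled ATP-competitive ligand. Test compound added over a concentration series, plate read immediately by fluorescence polarization (ex 485/em 530 nm). Binding pIC50 from concentration–response curves; mean of two or more experiments, 95% confidence limits converted to IC50.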

TGF-beta receptor type-1 [3] = target: T1, TGF-beta receptor type-1; assay: Binding affinity to Activin A receptor type II-like kinase (ALK5) in fluorescence polarization binding assay; Range is (0.864-3.661)
How it was run: (§2)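 Purified recombinant GST-ALK5 (residues 198–503), final 10 nM by active-site titration, in 62.5 mM HEPES pH 7.5, 1 mM DTT, 12.5 mM MgCl2, 1.25 mM CHAPS with 1 nM rhodamine green-labelled ATP-competitive ligand. Test compound added over a concentration range; plates read immediately for fluorescence polarization (ex 485/em 530 nm). Binding pIC50 from concentration–response curves; means of two or more experiments, mean pIC50 converted to IC50, with 95% confidence limits.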

TGF-beta receptor type-1 [4] = target: T1, TGF-beta receptor type-1; assay: Binding affinity for Activin A receptor type II-like kinase (ALK5) in fluorescence polarization binding assay; how it was run: as §2
[5] = target: Mitogen-activated protein kinase kinase kinase 11 (Homo sapiens, UniProt Q16584); assay: Inhibition of MLK3 kinase binding in fluorescence polarization assay
[6] = target: Ribosomal protein S6 kinase alpha-5 (Homo sapiens, UniProt O75582); assay: Inhibition of MSK-1 kinase binding in fluorescence polarization assay
[7] = target: Serine/threonine-protein kinase B-raf (Homo sapiens, UniProt P15056); assay: Inhibition of Protein kinase Raf-B binding in fluorescence polarization assay
[8] = target: Mitogen-activated protein kinase 10 (Homo sapiens, UniProt P53779); assay: Inhibition of c-Jun N-terminal kinase 3-alpha binding in HTRF assay
[9] = target: Mitogen-activated protein kinase 8 (Homo sapiens, UniProt P45983); assay: Inhibition of c-Jun N-terminal kinase 1-alpha 1 binding in fluorescence polarization assay
[10] = target: Proto-oncogene tyrosine-protein kinase LCK (Mus musculus, UniProt P06240); assay: Inhibition of p56 Lck tyrosine kinase binding in HTRF assay
[11] = target: T2, Tyrosine-protein kinase ITK/TSK (Homo sapiens, UniProt Q08881)
T2 sequence (Q08881 whole entry): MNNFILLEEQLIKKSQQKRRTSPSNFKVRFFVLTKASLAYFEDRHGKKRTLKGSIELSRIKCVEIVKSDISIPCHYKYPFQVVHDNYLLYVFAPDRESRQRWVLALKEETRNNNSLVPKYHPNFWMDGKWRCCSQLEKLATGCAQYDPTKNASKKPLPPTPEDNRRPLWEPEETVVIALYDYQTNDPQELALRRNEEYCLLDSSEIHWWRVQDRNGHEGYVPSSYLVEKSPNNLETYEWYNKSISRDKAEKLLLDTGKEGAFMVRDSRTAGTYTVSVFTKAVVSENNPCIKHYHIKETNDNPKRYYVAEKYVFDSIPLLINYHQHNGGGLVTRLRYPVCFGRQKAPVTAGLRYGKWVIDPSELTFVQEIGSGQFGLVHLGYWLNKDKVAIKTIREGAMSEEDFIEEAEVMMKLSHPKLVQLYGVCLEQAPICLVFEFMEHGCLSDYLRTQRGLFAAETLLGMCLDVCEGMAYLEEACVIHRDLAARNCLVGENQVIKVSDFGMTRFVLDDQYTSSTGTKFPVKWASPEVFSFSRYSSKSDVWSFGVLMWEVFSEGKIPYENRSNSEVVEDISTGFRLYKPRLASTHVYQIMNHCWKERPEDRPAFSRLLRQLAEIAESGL

TGF-beta receptor type-1 [12] = target: T1, TGF-beta receptor type-1; assay: Binding affinity to Activin A receptor type II-like kinase (ALK5) in fluorescence polarization binding assay; Range is (0.783-1.764); how it was run: as §1
TGF-beta receptor type-1 [13] = target: T1, TGF-beta receptor type-1; assay: Binding affinity to Activin A receptor type II-like kinase (ALK5) in fluorescence polarization binding assay; Range is (3.221-19.588); how it was run: as §2
TGF-beta receptor type-1 [14] = target: T1, TGF-beta receptor type-1; assay: Binding affinity to Activin A receptor type II-like kinase (ALK5) in fluorescence polarization binding assay; Range is (2.423-6.540); how it was run: as §2
TGF-beta receptor type-1 [15] = target: T1, TGF-beta receptor type-1; assay: Binding affinity to Activin A receptor type II-like kinase (ALK5) in fluorescence polarization binding assay; Range is (0.021-0.042); how it was run: as §1
TGF-beta receptor type-1 [16] = target: T1, TGF-beta receptor type-1; assay: Binding affinity to Activin A receptor type II-like kinase (ALK5) in fluorescence polarization binding assay; Range is (0.289-3.621); how it was run: as §2
MAP kinase p38 [17] = target: T3, MAP kinase p38 (Homo sapiens, UniProt O15264+Q15759+Q16539+P53778); assay: Displacement of ATP from p38 MAP kinase by fluorescence polarization assay; format: protein assay
How it was run: (§3)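 p38 MAP kinase binding measured by fluorescence polarization: displacement of a fluorescently labelled ATP-competitive inhibitor by a compound concentration series gives a binding IC50. Runs were duplicated or repeated as three separate experiments; 95% confidence limits on pIC50 were converted to IC50 limits.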

TGF-beta receptor type-1 [18] = target: T1, TGF-beta receptor type-1; assay: Inhibition of recombinant Activin A receptor type II-like kinase (ALK5) expressed in baculovirus/Sf9 cells; format: cell-based
TGF-beta receptor type-1 [19] = target: T1, TGF-beta receptor type-1; assay: Binding affinity to Activin A receptor type II-like kinase (ALK5) in fluorescence polarization binding assay; Range is (0.029-0.032)
MAP kinase p38 [20] = target: T3, MAP kinase p38; assay: Displacement of ATP from Mitogen-activated protein kinase p38 in fluorescence polarization assay; Range is (0.242-0.545); how it was run: as §3
TGF-beta receptor type-1 [21] = target: T1, TGF-beta receptor type-1
TGF-beta receptor type-1 [22] = target: T1, TGF-beta receptor type-1; assay: Binding affinity to Activin A receptor type II-like kinase (ALK5) in fluorescence polarization binding assay; Range is (1.375-9.154); how it was run: as §1
TGF-beta receptor type-1 [23] = target: T1, TGF-beta receptor type-1; remark: listed apart in the source
TGF-beta receptor type-1 [24] = target: T1, TGF-beta receptor type-1; assay: Binding affinity to Activin A receptor type II-like kinase (ALK5) in fluorescence polarization binding assay; Range is (0.038-0.042); how it was run: as §1
TGF-beta receptor type-1 [25] = target: T1, TGF-beta receptor type-1; assay: Binding affinity to Activin A receptor type II-like kinase (ALK5) in fluorescence polarization binding assay; Range is (0.356-4.455); how it was run: as §1
MAP kinase p38 [26] = target: T3, MAP kinase p38; assay: Displacement of ATP from Mitogen-activated protein kinase p38 in fluorescence polarization assay; Range is (0.208-1.155); how it was run: as §3
TGF-beta receptor type-1 [27] = target: T1, TGF-beta receptor type-1; remark: listed apart in the source

Sequence of Mitogen-activated protein kinase kinase kinase 11 (Q16584 whole entry): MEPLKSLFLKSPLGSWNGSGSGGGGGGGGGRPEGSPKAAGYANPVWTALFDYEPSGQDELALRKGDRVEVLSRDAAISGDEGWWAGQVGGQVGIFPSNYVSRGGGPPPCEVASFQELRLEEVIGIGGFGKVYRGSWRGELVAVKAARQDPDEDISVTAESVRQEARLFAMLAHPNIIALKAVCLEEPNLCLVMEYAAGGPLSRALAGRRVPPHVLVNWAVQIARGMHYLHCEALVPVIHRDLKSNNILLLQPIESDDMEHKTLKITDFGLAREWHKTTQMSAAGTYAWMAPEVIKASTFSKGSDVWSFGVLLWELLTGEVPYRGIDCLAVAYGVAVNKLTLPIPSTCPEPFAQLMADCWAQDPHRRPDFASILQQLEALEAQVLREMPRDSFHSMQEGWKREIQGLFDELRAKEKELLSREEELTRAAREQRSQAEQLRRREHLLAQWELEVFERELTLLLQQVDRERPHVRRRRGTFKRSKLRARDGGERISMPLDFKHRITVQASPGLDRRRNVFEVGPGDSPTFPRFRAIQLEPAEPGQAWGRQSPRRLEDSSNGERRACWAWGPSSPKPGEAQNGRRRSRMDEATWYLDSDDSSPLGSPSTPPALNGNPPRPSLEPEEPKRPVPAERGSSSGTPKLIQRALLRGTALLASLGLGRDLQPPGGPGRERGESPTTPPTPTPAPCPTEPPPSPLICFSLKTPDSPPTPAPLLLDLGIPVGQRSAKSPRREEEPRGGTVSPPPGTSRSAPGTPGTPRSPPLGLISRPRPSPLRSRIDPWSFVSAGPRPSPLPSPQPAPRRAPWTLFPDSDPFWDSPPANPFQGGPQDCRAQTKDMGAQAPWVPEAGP
Sequence of Proto-oncogene tyrosine-protein kinase LCK (P06240 whole entry): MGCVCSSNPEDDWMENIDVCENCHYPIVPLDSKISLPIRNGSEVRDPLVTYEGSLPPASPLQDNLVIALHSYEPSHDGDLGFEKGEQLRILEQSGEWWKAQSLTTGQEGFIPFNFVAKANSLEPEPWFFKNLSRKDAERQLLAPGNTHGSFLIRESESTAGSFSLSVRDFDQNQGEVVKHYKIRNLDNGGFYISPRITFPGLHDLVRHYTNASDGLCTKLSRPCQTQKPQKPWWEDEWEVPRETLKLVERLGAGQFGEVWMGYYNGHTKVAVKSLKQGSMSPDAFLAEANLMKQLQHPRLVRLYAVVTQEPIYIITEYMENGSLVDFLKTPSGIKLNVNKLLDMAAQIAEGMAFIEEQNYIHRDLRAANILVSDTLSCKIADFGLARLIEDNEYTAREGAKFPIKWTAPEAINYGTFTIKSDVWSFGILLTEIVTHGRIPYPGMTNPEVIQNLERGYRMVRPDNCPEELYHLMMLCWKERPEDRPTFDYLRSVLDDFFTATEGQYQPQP
Sequence of Mitogen-activated protein kinase 10 (P53779 whole entry): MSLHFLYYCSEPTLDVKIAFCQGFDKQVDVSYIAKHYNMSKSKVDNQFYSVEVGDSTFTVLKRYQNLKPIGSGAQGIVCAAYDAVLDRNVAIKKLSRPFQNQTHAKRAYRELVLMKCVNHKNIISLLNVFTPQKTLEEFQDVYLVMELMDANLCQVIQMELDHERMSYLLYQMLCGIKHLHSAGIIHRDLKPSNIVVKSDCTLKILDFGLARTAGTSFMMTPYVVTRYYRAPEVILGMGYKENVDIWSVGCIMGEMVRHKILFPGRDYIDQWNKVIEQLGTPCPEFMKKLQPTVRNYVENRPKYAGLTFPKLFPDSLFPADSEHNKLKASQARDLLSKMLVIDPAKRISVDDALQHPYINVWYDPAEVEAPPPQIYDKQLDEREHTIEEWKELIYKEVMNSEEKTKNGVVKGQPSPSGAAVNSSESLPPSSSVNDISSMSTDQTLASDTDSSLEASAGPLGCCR
Sequence of Mitogen-activated protein kinase 8 (P45983 whole entry): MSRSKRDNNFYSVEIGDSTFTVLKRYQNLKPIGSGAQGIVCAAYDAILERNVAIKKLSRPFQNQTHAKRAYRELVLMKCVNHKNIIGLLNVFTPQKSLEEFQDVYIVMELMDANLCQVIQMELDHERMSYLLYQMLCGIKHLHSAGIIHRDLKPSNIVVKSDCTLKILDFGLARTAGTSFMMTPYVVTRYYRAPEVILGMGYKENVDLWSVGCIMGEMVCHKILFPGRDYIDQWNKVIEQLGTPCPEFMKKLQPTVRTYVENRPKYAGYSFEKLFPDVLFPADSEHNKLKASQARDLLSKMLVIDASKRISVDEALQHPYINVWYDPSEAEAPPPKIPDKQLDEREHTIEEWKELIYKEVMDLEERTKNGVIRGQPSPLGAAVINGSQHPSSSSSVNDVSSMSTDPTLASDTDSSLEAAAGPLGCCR
Sequence of Ribosomal protein S6 kinase alpha-5 (O75582 whole entry): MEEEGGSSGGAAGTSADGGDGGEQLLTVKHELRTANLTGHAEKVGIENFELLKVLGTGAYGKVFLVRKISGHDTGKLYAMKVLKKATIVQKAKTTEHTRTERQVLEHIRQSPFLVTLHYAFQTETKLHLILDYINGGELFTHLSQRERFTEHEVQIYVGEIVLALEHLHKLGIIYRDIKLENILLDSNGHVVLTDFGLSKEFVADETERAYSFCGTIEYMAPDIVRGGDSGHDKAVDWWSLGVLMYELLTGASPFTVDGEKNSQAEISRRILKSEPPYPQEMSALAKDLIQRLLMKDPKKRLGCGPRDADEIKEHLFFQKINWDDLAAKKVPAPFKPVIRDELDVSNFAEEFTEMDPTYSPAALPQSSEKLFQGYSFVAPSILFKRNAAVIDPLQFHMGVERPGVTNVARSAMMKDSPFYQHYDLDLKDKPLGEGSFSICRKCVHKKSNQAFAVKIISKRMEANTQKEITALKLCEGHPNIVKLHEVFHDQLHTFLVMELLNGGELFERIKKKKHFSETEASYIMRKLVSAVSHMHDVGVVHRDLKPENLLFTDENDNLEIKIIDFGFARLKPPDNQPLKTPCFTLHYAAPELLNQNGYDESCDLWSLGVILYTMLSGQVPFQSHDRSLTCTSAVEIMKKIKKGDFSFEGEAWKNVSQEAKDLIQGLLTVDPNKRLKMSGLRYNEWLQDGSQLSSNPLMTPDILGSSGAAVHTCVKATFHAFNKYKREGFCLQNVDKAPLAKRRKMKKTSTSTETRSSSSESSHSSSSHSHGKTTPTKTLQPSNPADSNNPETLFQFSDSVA
Sequence of Serine/threonine-protein kinase B-raf (P15056 whole entry): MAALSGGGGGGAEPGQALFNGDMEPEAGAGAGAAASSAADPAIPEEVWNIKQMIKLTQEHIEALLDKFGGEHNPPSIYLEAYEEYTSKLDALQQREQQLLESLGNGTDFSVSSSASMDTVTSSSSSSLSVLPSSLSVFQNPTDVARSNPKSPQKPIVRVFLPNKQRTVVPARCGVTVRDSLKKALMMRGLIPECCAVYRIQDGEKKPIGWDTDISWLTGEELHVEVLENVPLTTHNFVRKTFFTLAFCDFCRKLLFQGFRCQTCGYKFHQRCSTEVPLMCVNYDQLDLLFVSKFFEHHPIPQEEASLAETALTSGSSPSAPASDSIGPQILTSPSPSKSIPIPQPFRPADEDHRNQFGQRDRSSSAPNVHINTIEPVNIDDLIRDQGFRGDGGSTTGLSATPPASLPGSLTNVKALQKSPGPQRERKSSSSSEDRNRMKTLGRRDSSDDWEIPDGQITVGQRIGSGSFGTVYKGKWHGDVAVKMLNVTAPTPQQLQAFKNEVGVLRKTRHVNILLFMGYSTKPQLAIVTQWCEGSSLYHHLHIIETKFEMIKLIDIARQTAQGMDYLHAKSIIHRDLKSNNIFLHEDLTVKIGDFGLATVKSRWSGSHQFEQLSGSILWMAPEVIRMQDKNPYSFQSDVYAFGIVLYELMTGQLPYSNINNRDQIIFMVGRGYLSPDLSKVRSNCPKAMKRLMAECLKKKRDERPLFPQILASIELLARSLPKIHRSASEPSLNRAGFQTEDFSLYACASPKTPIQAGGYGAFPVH

For `Nc1nc(-c2ccccn2)c(-c2cccc3ccccc23)s1`, the IC50 (TGF-beta receptor type-1 [1]) was > 10000 nM and the IC50 (TGF-beta receptor type-1 [2]) was 11000 nM.
For `Nc1nc(-c2ccc(Cl)cn2)c(-c2ccnc3ccccc23)s1`, the IC50 (TGF-beta receptor type-1 [1]) was > 10000 nM and the IC50 (TGF-beta receptor type-1 [3]) was 1770 nM.
`COc1ccccc1-c1nc(N)sc1-c1ccnc2ccccc12` was tested, and the IC50 (TGF-beta receptor type-1 [4]) was > 10000 nM and the IC50 (TGF-beta receptor type-1 [1]) was > 10000 nM.
In the case of `CCOc1ccc2nc(-c3sc(N)nc3-c3ccccn3)ccc2n1`, the IC50 (TGF-beta receptor type-1 [4]) is reported as > 10000 nM and the IC50 (TGF-beta receptor type-1 [1]) is reported as > 10000 nM.
`Cc1cccc(-c2n[nH]cc2-c2ccc3ncccc3n2)n1` [GW786460X] was tested, and the IC50 [5] was > 16000 nM, the IC50 [6] was > 16000 nM and the IC50 [7] was > 16000 nM. For the same compound, the IC50 [8] was > 16000 nM, the IC50 [9] was > 16000 nM and the IC50 [10] was > 16000 nM. The IC50 [11] was > 16000 nM.
In the case of `Cc1ccc(-c2nc(N)sc2-c2ccnc3ccccc23)nc1`, the IC50 (TGF-beta receptor type-1 [4]) is reported as > 10000 nM and the IC50 (TGF-beta receptor type-1 [1]) is reported as > 10000 nM.
With `Nc1nc(-c2nccs2)c(-c2ccnc3ccccc23)s1` the IC50 (TGF-beta receptor type-1 [1]) was 6580 nM and the IC50 (TGF-beta receptor type-1 [12]) was 1170 nM.
In the case of `Nc1nc(-c2ccccn2)c(-c2ccnc3ncccc23)s1`, the IC50 (TGF-beta receptor type-1 [1]) is reported as > 10000 nM and the IC50 (TGF-beta receptor type-1 [13]) is reported as 7940 nM.
`Nc1nc(-c2cccnc2)c(-c2ccnc3ccccc23)s1` was tested, and the IC50 (TGF-beta receptor type-1 [1]) was > 10000 nM and the IC50 (TGF-beta receptor type-1 [14]) was 3980 nM.
In the case of `Cc1ccnc2ccc(-c3sc(N)nc3-c3ccccn3)nc12`, the IC50 (TGF-beta receptor type-1 [1]) is reported as 220 nM and the IC50 (TGF-beta receptor type-1 [15]) is reported as 30 nM.
With `Nc1nc(-c2cc(Cl)ccn2)c(-c2ccnc3ccccc23)s1` the IC50 (TGF-beta receptor type-1 [1]) was > 10000 nM and the IC50 (TGF-beta receptor type-1 [16]) was 1020 nM.
With `Cc1cccc(-c2nc(N)sc2-c2ccc3ncccc3n2)n1` the IC50 (MAP kinase p38 [17]) was > 16000 nM.
With `c1ccc(-c2n[nH]cc2-c2ccc3ncccc3n2)nc1` the IC50 (TGF-beta receptor type-1 [1]) was 50 nM, the IC50 (MAP kinase p38 [17]) was > 16000 nM and the IC50 (TGF-beta receptor type-1 [18]) was 19 nM. For the same compound, the IC50 (TGF-beta receptor type-1 [19]) was 30 nM.
`Nc1nc(-c2cccc(Cl)c2)c(-c2ccc3ncccc3n2)s1` [GW780159X] was tested, and the IC50 (MAP kinase p38 [20]) was 360 nM, the IC50 (TGF-beta receptor type-1 [1]) was 10 nM and the IC50 (TGF-beta receptor type-1 [18]) was 10 nM. The IC50 (TGF-beta receptor type-1 [21]) was 20 nM.
In the case of `Nc1nc(-c2ccccn2)c(-c2ccc3ccccc3n2)s1`, the IC50 (TGF-beta receptor type-1 [1]) is reported as > 10000 nM and the IC50 (TGF-beta receptor type-1 [22]) is reported as 3540 nM.
`Cc1ccc2nccc(-c3sc(N)nc3-c3ccccn3)c2n1` showed an IC50 (TGF-beta receptor type-1 [1]) of 260 nM and an IC50 (TGF-beta receptor type-1 [23]) of 380 nM.
For `Nc1nc(-c2ccccn2)c(-c2ccc3ncccc3n2)s1` [GW693481X], the IC50 (TGF-beta receptor type-1 [1]) was 120 nM, the IC50 (MAP kinase p38 [17]) was > 16000 nM and the IC50 (TGF-beta receptor type-1 [18]) was 20 nM. The IC50 (TGF-beta receptor type-1 [24]) was 40 nM.
Compound `Nc1nc(-c2ccccc2F)c(-c2ccnc3ccccc23)s1` has an IC50 (TGF-beta receptor type-1 [1]) of 6670 nM and an IC50 (TGF-beta receptor type-1 [25]) of 1250 nM.
`Nc1nc(-c2ccc(F)cc2)c(-c2ccc3ncccc3n2)s1` [GW785804X] gave an IC50 (MAP kinase p38 [26]) of 490 nM, an IC50 (TGF-beta receptor type-1 [1]) of 30 nM and an IC50 (TGF-beta receptor type-1 [18]) of 10 nM. The IC50 (TGF-beta receptor type-1 [27]) was 40 nM.
